Assay results taken from ChEMBL document CHEMBL6134784, “Furoxan-piplartine hybrids as effective NO donors and ROS inducers in PC3 cancer cells: design, synthesis, and biological evaluation” (RSC Med Chem, 2024).
The source made the active and inactive calls. The rule behind the calls is not given here.

Columns and labels:
PC-3 [1] = assay: Cell cycle arrest in human PC-3 cells assessed as down regulation of CCND1 gene expression at 0.24 uM measured after 3 hrs by qPCR analysis; type: functional, cell-based
Outline: (§1)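 Seeded 1×10^5 cells per well in 6-well plates; PC3 treated 3 h. Total RNA extracted, qPCR; each target normalized to reference gene (β-actin) by efficiency-corrected ΔΔCt (Pfaffl) against a control calibrator sample, efficiencies from amplification profiles. Mean ± SEM of four independent experiments.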

PC-3 [2] = assay: Induction of morphological changes in human PC-3 cells assessed as cell rounding at 0.24 uM measured after 24 hrs by phase contrast microscopy; type: functional, cell-based
Outline: (§2)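 PC3 cells were seeded at 1×10^5 per well in 6-well plates and treated after 24 h, with or without 1 mM N-acetyl-L-cysteine. The same observation field was imaged by phase contrast microscopy at 1, 2, 3, 4 and 24 h. DMSO vehicle served as control.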

PC-3 [3] = assay: Induction of apoptosis in human PC-3 cells assessed as early apoptotic cells at 0.24 uM measured after 6 hrs by Alexa Fluor 488-annexin V/propidium iodide staining based flow cytometry (reference value: 6%); type: functional
PC-3 [4] = assay: Induction of apoptosis in human PC-3 cells assessed as necrotic cells at 0.24 uM measured after 6 hrs by Alexa Fluor 488-annexin V/propidium iodide staining based flow cytometry (reference value: 1.28%); type: functional
PC-3 [5] = assay: Induction of apoptosis in human PC-3 cells assessed as viable cells at 0.24 uM measured after 6 hrs by Alexa Fluor 488-annexin V/propidium iodide staining based flow cytometry (reference value: 89.37%); type: functional; details: read-out: Activity
PC-3 [6] = assay: Cell cycle arrest in human PC-3 cells assessed as increase in cell accumulation at sub-G1 phase at 0.24 uM measured after 3 hrs in presence of antioxidant N-acetyl-L-cysteine by propidium iodide staining based flow cytometry; type: functional
Outline: (§3)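 PC3 cells seeded 1×10^5 per well in 6-well plates, exposed 3 h, with or without 1 mM N-acetyl-L-cysteine pretreatment; vehicle 0.1% DMSO. Harvested with trypsin-EDTA, fixed in 75% ethanol in PBS at 4 °C for 30 min, stained 1 h with RNase (1.5 mg mL^-1) and propidium iodide (90 μg mL^-1); DNA content by flow cytometry. Phase fractions compared with control by ANOVA/Tukey.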

PC-3 [7] = assay: Induction of morphological changes in human PC-3 cells assessed as reduction in cell density at 0.24 uM measured after 24 hrs in presence of antioxidant N-acetyl-L-cysteine by phase contrast microscopy; type: functional, cell-based; outline: as §2
PC-3 [8] = assay: Cytotoxicity against human PC-3 cells assessed as reduction in cell viability at 0.24 uM measured after 24 hrs by SRB assay; type: functional, cell-based
Outline: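 SRB assay: PC3 seeded 1×10^4 per well, after 24 h exposed 24 h at 37 °C, 5% CO2 with or without 1 mM N-acetyl-L-cysteine; vehicle 0.1% DMSO. Fixed with 15% TCA at 4 °C for 1 h, dried, stained 0.4% sulforhodamine B, dye solubilized in 10 mM Tris, absorbance 540 nm; ANOVA/Tukey.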

PC-3 [9] = assay: Cell cycle arrest in human PC-3 cells assessed as accumulation of cells at sub-G1 phase at 0.24 uM measured after 3 hrs by propidium iodide staining based flow cytometry (reference value: 0.75 +/- 0.21%); type: functional; outline: as §3
PC-3 [10] = assay: Induction of morphological changes in human PC-3 cells assessed as cell rounding at 0.24 uM measured after 24 hrs in presence of antioxidant N-acetyl-L-cysteine by phase contrast microscopy; type: functional, cell-based; outline: as §2
PC-3 [11] = assay: Induction of DNA damage in human PC-3 cells assessed as increase in phosphorylated gamma-H2AX expression at 0.24 uM measured after 6 hrs by DAPI staining based confocal laser scanning microscopy; type: functional, cell-based
Outline: (§4)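 γ-H2AX immunostaining: PC3 on coverslips (1×10^5 cells), serum-starved 18 h, then treated (methods state 1 h; legend states 6 h); fixed 3.7% formaldehyde, permeabilized 0.25% Triton X-100, blocked 3% albumin, anti-phospho-H2A.X Ser139 (1:500) then Alexa Fluor 488 secondary, DAPI nuclei; confocal, 500 cells per slide, three experiments; UVC 20 min positive control.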

PC-3 [12] = assay: Cell cycle arrest in human PC-3 cells assessed as reduction in cell accumulation at G0/G1 phase at 0.24 uM measured after 3 hrs by propidium iodide staining based flow cytometry; type: functional; outline: as §3
PC-3 [13] = assay: Induction of apoptosis in human PC-3 cells assessed as effect on BAX gene expression at 0.05 uM measured after 3 hrs by qPCR analysis; type: functional, cell-based; outline: as §1
PC-3 [14] = assay: Cytotoxicity against human PC-3 cells assessed as cell growth inhibition at 0.05 uM measured after 48 hrs by CCK-8 assay relative to control; type: functional; details: read-out: GI
Outline: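 PC3 at 1×10^4 cells per well attached 24 h, pretreated 1 h with carboxy-PTIO (0, 0.50, 3.13, 6.25, 12.50, 25, 50 μM), then compound added for 48 h; washed three times with PBS, growth read by CCK-8 as percent inhibition versus control cells; two experiments in triplicate.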

PC-3 [15] = assay: Induction of DNA damage in human PC-3 cells assessed as increase in phosphorylated gamma-H2AX expression at 0.05 uM measured after 6 hrs by DAPI staining based confocal laser scanning microscopy; type: functional, cell-based; outline: as §4
PC-3 [16] = assay: Induction of apoptosis in human PC-3 cells assessed as late apoptotic cells at 0.05 uM measured after 6 hrs by Alexa Fluor 488-annexin V/propidium iodide staining based flow cytometry (reference value: 3.37%); type: functional
PC-3 [17] = assay: Cell cycle arrest in human PC-3 cells assessed as increase in cell accumulation at sub-G1 phase at 0.05 uM measured after 3 hrs in presence of antioxidant N-acetyl-L-cysteine by propidium iodide staining based flow cytometry; type: functional; outline: as §3
PC-3 [18] = assay: Cell cycle arrest in human PC-3 cells assessed as accumulation of cells at sub-G1 phase at 0.05 uM measured after 3 hrs by propidium iodide staining based flow cytometry (reference value: 0.75 +/- 0.21%); type: functional; outline: as §3
PC-3 [19] = assay: Cell cycle arrest in human PC-3 cells assessed as increase in cell accumulation at G2/M phase at 0.05 uM measured after 3 hrs by propidium iodide staining based flow cytometry; type: functional; outline: as §3
PC-3 [20] = assay: Cell cycle arrest in human PC-3 cells assessed as down regulation of cyclin D1 expression at 0.05 uM measured after 3 hrs by Western blot analysis; type: functional, cell-based
Outline: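 Western blot: PC3 seeded 1×10^7 per 100 mm dish, treated 3 h or 6 h, lysed in RIPA with protease/phosphatase inhibitors; 50 μg protein on 12% SDS-PAGE, PVDF transfer, 5% milk block, anti-cyclin D1 (1:1000) overnight at 4 °C, HRP anti-rabbit secondary, β-actin loading control, ECL detection and band densitometry; two independent experiments.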

PC-3 [21] = assay: Induction of ROS generation in human PC-3 cells at 0.05 uM measured after 30 mins by CellROX reagent based confocal microscopy; type: functional, cell-based
Outline: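 Confocal ROS imaging of PC3: cells loaded with 2.5 μM CellROX green plus 0.5 μM MitoTracker Red for 30 min at 37 °C, washed three times in PBS, imaged immediately; DMSO vehicle and H2O2 controls.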

PC-3 [22] = assay: Induction of morphological changes in human PC-3 cells assessed as cell rounding at 0.05 uM measured after 24 hrs in presence of antioxidant N-acetyl-L-cysteine by phase contrast microscopy; type: functional, cell-based; outline: as §2

COc1cc(/C=C/C(=O)N2CCC=CC2=O)cc(OC)c1OCCCOc1no[n+]([O-])c1S(=O)(=O)c1ccccc1
Activity (PC-3 [1]): Active | Activity (PC-3 [2]): Active | Activity (PC-3 [3]): 9.17% | Activity (PC-3 [4]): 0.81% | viability at 0.24 µM (PC-3 [5]): 48.6% | Activity (PC-3 [6]): inactive | Activity (PC-3 [7]): inactive | Activity (PC-3 [8]): Active | Activity (PC-3 [9]): 7.6% | Activity (PC-3 [10]): inactive | Activity (PC-3 [11]): Active | Activity (PC-3 [12]): Active; Significant Reduction Observed

COc1cc(/C=C/C(=O)N2CCC=CC2=O)cc(OC)c1OCCCCCCCCCCCCOc1no[n+]([O-])c1S(=O)(=O)c1ccccc1
Activity (PC-3 [13]): inactive | inhibition of growth at 0.05 µM (PC-3 [14]): 65% | Activity (PC-3 [15]): Active | Activity (PC-3 [16]): 81.12% | Activity (PC-3 [17]): inactive | Activity (PC-3 [18]): 9.8% | Activity (PC-3 [19]): Active | Activity (PC-3 [20]): Active | Activity (PC-3 [21]): Active | Activity (PC-3 [22]): inactive
